We go through 5 compounds from ChEMBL document CHEMBL1152715, “13-Methyl-substituted des-C,D analogs of (20S)-1alpha,25-dihydroxy-2-methylene-19-norvitamin D3 (2MD): synthesis and biological evaluation” (Bioorg Med Chem, 2009).

In experiment [1] the test system is Rattus norvegicus. The experiment is described as follows: Effect on bone calcium mobilization in vitamin D-deficient weanling rat assessed as increase in serum calcium level at 1.9 ug/kg, ip administered as 7 consecutive daily doses measured 24 hrs after last dose relative to untreated control. In kind it is functional. The essentials: (§1)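 Weanling male rats were fed a 0.47% Ca diet for 1 week, then a 0.02% Ca diet for 3 weeks. In the final week they received daily intraperitoneal doses for 7 days in 0.1 mL propylene glycol/ethanol (95:5); controls got vehicle. There were 5–6 rats per group. Serum Ca and the intestinal serosal/mucosal Ca ratio were compared with vehicle.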

The target in experiment [2] is T1, Vitamin D3 receptor (Rattus norvegicus, UniProt P13053).
T1 sequence (P13053 whole entry): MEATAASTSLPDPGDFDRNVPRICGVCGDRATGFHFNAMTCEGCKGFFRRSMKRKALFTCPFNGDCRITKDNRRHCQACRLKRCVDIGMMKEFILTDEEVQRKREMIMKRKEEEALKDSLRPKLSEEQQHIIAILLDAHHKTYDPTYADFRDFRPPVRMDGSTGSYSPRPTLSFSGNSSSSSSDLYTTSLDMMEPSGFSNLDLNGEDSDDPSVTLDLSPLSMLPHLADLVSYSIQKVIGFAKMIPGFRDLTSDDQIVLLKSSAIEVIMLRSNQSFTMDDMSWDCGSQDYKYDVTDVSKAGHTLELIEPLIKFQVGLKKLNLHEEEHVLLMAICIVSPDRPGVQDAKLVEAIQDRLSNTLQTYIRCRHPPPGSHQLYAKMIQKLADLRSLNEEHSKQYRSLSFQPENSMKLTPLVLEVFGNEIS
The experiment is described as follows: Displacement of [3H]1-alpha,25-(OH)2D3 from rat recombinant full length VDR. The essentials: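 It was incubated overnight on ice with 1 nM (final) [3H]1α,25-(OH)2D3 plus unlabeled competitor, ethanol <10%. Bound ligand was collected on hydroxylapatite, washed and scintillation counted. […] Runs were in duplicate.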
In general terms: Displacement assays read how much labelled ligand stays bound in the presence of the test substance.

Experiment [3] has as its system HL-60. The experiment is described as follows: Ratio of EC50 of drug to EC50 of 1-alpha,25-(OH)2D3 for induction of cell differentiation of human HL60 cells to monocytes by NBT reduction assay.
For experiment [4], the system named is HL-60. The experiment is described as follows: Induction of cell differentiation of human HL60 cells to monocytes by NBT reduction assay. In kind it is functional, cell-based.
Experiment [5] relates to Rattus norvegicus. Briefly: Effect on bone calcium mobilization in vitamin D-deficient weanling rat assessed as increase in serum calcium level at 5.7 ug/kg, ip administered as 7 consecutive daily doses measured 24 hrs after last dose relative to untreated control. In kind it is functional. In a few lines:
as §1

The test system of experiment [6] is Rattus norvegicus. The experiment is described as follows: Effect on bone calcium mobilization in vitamin D-deficient weanling rat assessed as increase in serum calcium level at 22.8 ug/kg, ip administered as 7 consecutive daily doses measured 24 hrs after last dose relative to untreated control. In kind it is functional. In a few lines:
as §1

In experiment [7] the target is T1, Vitamin D3 receptor. The experiment is described as follows: Activity at VDR in rat ROS 17/2.8 cells assessed as transcriptional activation of 24-hydroxylase gene promoter after 16 hrs by luciferase reporter gene assay. The class given is cell-based. The essentials: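 ROS 17/2.8 rat osteosarcoma cells stably transfected with a 24-hydroxylase promoter–luciferase reporter were dosed over a concentration range and harvested 16 h later. Luciferase was read on a luminometer.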
(In a reporter assay the amount or activity of a reporter protein is the signal.)

Experiment [8] relates to Rattus norvegicus. Briefly: Effect on bone calcium mobilization in vitamin D-deficient weanling rat assessed as increase in serum calcium level at 55 ug/kg, ip administered as 7 consecutive daily doses measured 24 hrs after last dose relative to untreated control. In kind it is functional. In a few lines:
as §1

Experiment [9] deals with Rattus norvegicus. The experiment is described as follows: Effect on bone calcium mobilization in vitamin D-deficient weanling rat assessed as increase in serum calcium level at 5.5 ug/kg, ip administered as 7 consecutive daily doses measured 24 hrs after last dose relative to untreated control. In kind it is functional. The essentials:
as §1

Experiment [10] relates to Rattus norvegicus. The experiment is described as follows: Effect on calcium transport in vitamin D-deficient weanling rat intestine assessed as increase in ratio of serosal to mucosal calcium level at 165 ug/kg, ip administered as 7 consecutive daily doses measured 24 hrs after last dose. In kind it is functional. In a few lines:
as §1

The subject of experiment [11] is Rattus norvegicus. Briefly: Effect on calcium transport in vitamin D-deficient weanling rat intestine assessed as increase in ratio of serosal to mucosal calcium level at 55 ug/kg, ip administered as 7 consecutive daily doses measured 24 hrs after last dose. The class given is functional. The essentials: as §1
Experiment [12] deals with Rattus norvegicus. The experiment is described as follows: Effect on bone calcium mobilization in vitamin D-deficient weanling rat assessed as increase in serum calcium level at 165 ug/kg, ip administered as 7 consecutive daily doses measured 24 hrs after last dose relative to untreated control. In kind it is functional. The essentials:
as §1

In experiment [13] the test system is Rattus norvegicus. The experiment is described as follows: Effect on calcium transport in vitamin D-deficient weanling rat intestine assessed as increase in ratio of serosal to mucosal calcium level at 5.5 ug/kg, ip administered as 7 consecutive daily doses measured 24 hrs after last dose. In kind it is functional. In a few lines:
as §1

Take `C=C1[C@H](O)CC(=C/C=C/CCC[C@@H](C)CCCC(C)(C)O)C[C@H]1O`: the “fold change (FC)” value in the experiment with Rattus norvegicus [1] is listed as -0.2; in the experiment on Rattus norvegicus [5], 0.1; in the experiment on Rattus norvegicus [6] it was 0.2. Also, the inhibition constant (Ki) on Vitamin D3 receptor [2] was 50 nM. Moreover, the “Ratio EC50” value in the experiment with HL-60 [3] is given as 100. Besides, the values for the EC50 with HL-60 [4] and on Vitamin D3 receptor [7] were 300 nM and 50 nM, respectively.

For `C=C1[C@H](O)CC(=C/C=C/C/C(C)=C/[C@@H](C)CCCC(C)(C)O)C[C@H]1O`, the Ki at Vitamin D3 receptor [2] is 60 nM. Moreover, the “Ratio EC50” value in the experiment with HL-60 [3] was above 333. Besides, the 50% effective concentration (EC50) is above 1000 nM in the experiment on HL-60 [4] and above 100 nM at Vitamin D3 receptor [7].

In the case of `C=C1[C@H](O)CC(=C/C=C\C/C(C)=C/[C@@H](C)CCCC(C)(C)O)C[C@H]1O`, the inhibition constant Ki on Vitamin D3 receptor [2] was above 1000 nM. Further, the “Ratio EC50” value in the experiment with HL-60 [3] is reported as above 333. Moreover, the values for the EC50 with HL-60 [4] and on Vitamin D3 receptor [7] were above 1000 nM and above 100 nM, respectively.

Consider `C=C1[C@H](O)CC(=C/C=C/C[C@H](C)C[C@@H](C)CCCC(C)(C)O)C[C@H]1O`, for which the inhibition constant Ki at Vitamin D3 receptor [2] came out at 30 nM. Also, the “Ratio EC50” value in the experiment on HL-60 [3] is on record as 2. Besides, the 50% effective concentration (EC50) stood at 6 nM in the experiment with HL-60 [4] and 3 nM at Vitamin D3 receptor [7].

For `C=C1[C@H](O)CC(=C/C=C/C[C@@H](C)C[C@@H](C)CCCC(C)(C)O)C[C@H]1O`, the “fold change (FC)” value is -0.2 in the experiment on Rattus norvegicus [8], -0.2 with Rattus norvegicus [9] and -0.1 with Rattus norvegicus [12]. The inhibition constant (Ki) at Vitamin D3 receptor [2] worked out at 10 nM. The figures for the Ratio with Rattus norvegicus [10], in the experiment on Rattus norvegicus [11] and in the experiment on Rattus norvegicus [13] were -0.9, -0.5 and 0.4, respectively. Further, in the experiment with HL-60 [3], the “Ratio EC50” value is reported as 100. Also, the EC50 in the experiment with HL-60 [4] amounted to 300 nM; at Vitamin D3 receptor [7], 90 nM.

As a reminder, the Ki is a measure of affinity in units of concentration, obtained from inhibition or displacement. For orientation: EC50 means the concentration at which the effect is half-maximal.
